Test results: ChEMBL document CHEMBL3259728, “Design, synthesis and biological evaluation of some novel substituted quinazolines as antitumor agents” (2014)

Experiments:
Assay type in all cases: functional
[1] = Growth inhibition of human SF295 cells assessed as cell growth at 10^-5 M after 48 hrs by SRB assay; conditions: SF-295, 48 h, read-out: Activity
SNB-19 = assay: Growth inhibition of human SNB19 cells assessed as cell growth at 10^-4 M after 48 hrs by SRB assay; conditions: SNB-19, 48 h, read-out: Activity
[2] = Growth inhibition of human HOP92 cells assessed as cell growth at 10^-7 M after 48 hrs by SRB assay; conditions: HOP-92, 48 h, read-out: Activity
M14 = assay: Growth inhibition of human M14 cells assessed as cell growth at 10^-5 M after 48 hrs by SRB assay; conditions: M14, 48 h, read-out: Activity
786-0 [3] = assay: Growth inhibition of human 786-0 cells assessed as cell growth at 10^-4 M after 48 hrs by SRB assay; conditions: 786-0, 48 h, read-out: Activity
Procedure, shortened: (§1)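 Five-dose NCI panel protocol. Each dose (10^-4 to 10^-8 M, 10-fold steps) was given as 48 h continuous exposure, and protein was measured by SRB staining. Percentage growth at each level is [(Ti−Tz)/(C−Tz)]×100, where Tz is time-zero absorbance and C is untreated control.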

NCI-H460 = assay: Cytotoxicity against human NCI-H460 cells after 48 hrs by SRB assay; conditions: NCI-H460, 48 h
Procedure, shortened: (§2)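 NCI 60-cell-line panel of human tumour lines from nine cancer types. Continuous 48 h exposure at five 10-fold dilutions from 10^-4 to 10^-8 M, with 5-FU as positive control. SRB protein stain read spectrophotometrically at time zero, untreated control and each concentration. GI50, TGI and LC50 were derived from the [(Ti−Tz)/(C−Tz)]×100 growth relations, and out-of-range values are given as > or < the tested limits.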

KM12 [4] = assay: Growth inhibition of human KM12 cells assessed as cell growth at 10^-6 M after 48 hrs by SRB assay; conditions: KM12, 48 h, read-out: Activity
[5] = Growth inhibition of human UO31 cells assessed as cell growth at 10^-4 M after 48 hrs by SRB assay; conditions: UO-31, 48 h, read-out: Activity
[6] = Growth inhibition of human BT549 cells assessed as cell growth at 10^-7 M after 48 hrs by SRB assay; conditions: BT-549, 48 h, read-out: Activity; procedure, shortened: as §1
NCI-H322M = assay: Growth inhibition of human NCI-H322M cells assessed as cell growth at 10^-4 M after 48 hrs by SRB assay; conditions: read-out: Activity
[7] = Growth inhibition of human SF539 cells assessed as cell growth at 10^-6 M after 48 hrs by SRB assay; conditions: SF-539, 48 h, read-out: Activity
HOP-62 = assay: Growth inhibition of human HOP62 cells assessed as cell growth at 10^-5 M after 48 hrs by SRB assay; conditions: HOP-62, 48 h, read-out: Activity
786-0 [8] = assay: Growth inhibition of human 786-0 cells assessed as cell growth at 10^-7 M after 48 hrs by SRB assay; conditions: 786-0, 48 h, read-out: Activity; procedure, shortened: as §1
[9] = Growth inhibition of human OVCAR4 cells assessed as cell growth at 10^-7 M after 48 hrs by SRB assay; conditions: OVCAR-4, 48 h, read-out: Activity
RPMI-8226 = assay: Growth inhibition of human RPMI8226 cells assessed as cell growth at 10^-5 M after 48 hrs by SRB assay; conditions: RPMI-8226, 48 h, read-out: Activity
HT-29 = assay: Growth inhibition of human HT-29 cells assessed as cell growth at 10^-4 M after 48 hrs by SRB assay; conditions: HT-29, 48 h, read-out: Activity
[10] = Growth inhibition of human BT549 cells assessed as cell growth at 10^-6 M after 48 hrs by SRB assay; conditions: BT-549, 48 h, read-out: Activity; procedure, shortened: as §1
[11] = Growth inhibition of human HOP92 cells assessed as cell growth at 10^-8 M after 48 hrs by SRB assay; conditions: HOP-92, 48 h, read-out: Activity
[12] = Growth inhibition of human OVCAR5 cells assessed as cell growth at 10^-7 M after 48 hrs by SRB assay; conditions: OVCAR-5, 48 h, read-out: Activity
ACHN = assay: Growth inhibition of human ACHN cells assessed as cell growth at 10^-4 M after 48 hrs by SRB assay; conditions: read-out: Activity; procedure, shortened: as §1
[13] = Growth inhibition of human NCI-ADR-RES cells assessed as cell growth at 10^-4 M after 48 hrs by SRB assay; conditions: read-out: Activity
[14] = Growth inhibition of human EKVX cells assessed as cell growth at 10^-6 M after 48 hrs by SRB assay; conditions: read-out: Activity
MDA-MB-435 = assay: Growth inhibition of human MDA-MB-435 cells assessed as cell growth at 10^-4 M after 48 hrs by SRB assay; conditions: MDA-MB-435, 48 h, read-out: Activity
SF-268 = assay: Growth inhibition of human SF268 cells assessed as cell growth at 10^-5 M after 48 hrs by SRB assay; conditions: SF-268, 48 h, read-out: Activity
CAKI-1 = assay: Growth inhibition of human CAKI-1 cells assessed as cell growth at 10^-4 M after 48 hrs by SRB assay; conditions: CAKI-1, 48 h, read-out: Activity; procedure, shortened: as §1
SK-MEL-28 = assay: Growth inhibition of human SK-MEL-28 cells assessed as cell growth at 10^-6 M after 48 hrs by SRB assay; conditions: SK-MEL-28, 48 h, read-out: Activity
SR = assay: Growth inhibition of human SR cells assessed as cell growth at 10^-4 M after 48 hrs by SRB assay; conditions: read-out: Activity
[15] = Cytotoxicity against human UACC62 cells after 48 hrs by SRB assay; conditions: UACC-62, 48 h
Procedure, shortened: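 NCI 60-cell-line panel, 48 h continuous exposure to five 10-fold dilutions from 10^-4 to 10^-8 M. SRB protein staining was read spectrophotometrically, with time-zero, untreated-control and treated absorbances. GI50, TGI and LC50 were derived from the percentage-growth formulas. Values outside the tested range are expressed as more or less than the maximum or minimum concentration.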

Malme-3M = assay: Growth inhibition of human MALME-3M cells assessed as cell growth at 10^-5 M after 48 hrs by SRB assay; conditions: read-out: Activity
KM12 [16] = assay: Growth inhibition of human KM12 cells assessed as cell growth at 10^-8 M after 48 hrs by SRB assay; conditions: KM12, 48 h, read-out: Activity
[17] = Cytotoxicity against human OVCAR4 cells after 48 hrs by SRB assay; conditions: OVCAR-4, 48 h; procedure, shortened: as §2
[18] = read-out: LC50 (the source's name)
[19] = read-out: pLC50 (the source's name) (converted)

For Cc1ccc(-c2nc3ccc(Cl)cc3c(=O)n2/N=C/c2ccccc2)cc1, the growth at 10 µM [1] was 36%, the growth at 100 µM (SNB-19) was 10% and the growth at 0.1 µM [2] was 89%. For the same molecule, the growth at 10 µM (M14) was 60%, the growth at 100 µM (786-0 [3]) was 17% and the GI50 (NCI-H460; read-out: GI50) was 3.68 µM. For the same molecule, the CC50 (NCI-H460; [18]) was over 100 µM, the TGI (NCI-H460; read-out: TGI) was over 100 µM and the GI50 (NCI-H460; read-out: pGI50 (converted)) was 3.72 µM. The CC50 (NCI-H460; [19]) was over 100 µM, the TGI (NCI-H460; read-out: pTGI) was over 100 µM and the growth at 1 µM (KM12 [4]) was 91%. It also gave a growth at 100 µM [5] of 39%, a growth at 0.1 µM [6] of 94% and a growth at 100 µM (NCI-H322M) of 42%. The growth at 1 µM [7] was 94%, the growth at 10 µM (HOP-62) was 36% and the growth at 0.1 µM (786-0 [8]) was 93%. The growth at 0.1 µM [9] was 96%, the growth at 10 µM (RPMI-8226) was 72% and the growth at 100 µM (HT-29) was 45%. For the same molecule, the growth at 1 µM [10] was 103%, the growth at 0.01 µM [11] was 93% and the growth at 0.1 µM [12] was 88%. The growth at 100 µM (ACHN) was 6%, the growth at 100 µM [13] was 36% and the growth at 1 µM [14] was 76%. For the same molecule, the growth at 100 µM (MDA-MB-435) was 57%, the growth at 10 µM (SF-268) was 50% and the growth at 100 µM (CAKI-1) was 32%. The growth at 1 µM (SK-MEL-28) was 93%, the growth at 100 µM (SR) was 62% and the GI50 ([15]; read-out: GI50) was 25.8 µM. For the same molecule, the CC50 [15, 18] was over 100 µM, the TGI ([15]; read-out: TGI) was over 100 µM and the GI50 ([15]; read-out: pGI50 (converted)) was 25.7 µM. It also gave a CC50 [15, 19] of over 100 µM, a TGI ([15]; read-out: pTGI) of over 100 µM and a growth at 10 µM (Malme-3M) of 43%. It also gave a growth at 0.01 µM (KM12 [16]) of 95%, a GI50 ([17]; read-out: GI50) of 4.54 µM and a CC50 [17, 18] of over 100 µM. The TGI ([17]; read-out: TGI) was over 100 µM, the GI50 ([17]; read-out: pGI50 (converted)) was 4.57 µM and the CC50 [17, 19] was over 100 µM. The TGI ([17]; read-out: pTGI) was over 100 µM.
